These results are taken from ChEMBL document CHEMBL4613214, “In Vitro Activation of Cytochrome P450 46A1 (CYP46A1) by Efavirenz-Related Compounds” (J Med Chem, 2020).

Active and inactive are the calls of the source. The calls are words filed in the database; no cut-off is given here.

The subject of experiment [1] is Cholesterol 24-hydroxylase (Homo sapiens), Q9Y6A2 [UNDEFINED MUTATION]. Briefly: Activation of recombinant human C-terminal 4His-tagged CYP46A1 delta(2 to 50) mutant expressed in Escherichia coli at 20 uM using cholesterol as substrate measured after 30 mins in presence of cytochrome P450 oxidoreductase by gas chromatography-mass spectrometry relative to control. The gist of the method:
(§1)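 Fixed 20 μM test compound (final, 2% methanol) with 0.5 μM purified Δ(2-50)CYP46A1 (wild type or mutant) and 1.0 μM rat P450 oxidoreductase. Buffer: 50 mM KPi pH 7.2, 100 mM NaCl, 40 μg/mL dilauroylphosphatidylcholine, 40 μM cholesterol, catalase, NADPH-regenerating system. Run 30 min at 37 °C. 24-Hydroxycholesterol measured by GC-MS against a deuterated internal standard. Fold activation over no-activator control; mean ± SD, three independent experiments.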

For experiment [2] the test system is unchanged. Briefly: Activation of recombinant human C-terminal 4His-tagged CYP46A1 delta(2 to 50) mutant expressed in Escherichia coli at 20 uM using cholesterol as substrate measured after 30 mins in presence of cytochrome P450 oxidoreductase and L-Glu by gas chromatography-mass spectrometry relative to control. The gist of the method:
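Co-incubation of 100 μM L-Glu with 20 μM test compound, 0.5 μM Δ(2-50)CYP46A1 and 1.0 μM P450 oxidoreductase. Buffer: 50 mM KPi pH 7.2, 100 mM NaCl, phospholipid, 40 μM cholesterol, NADPH-regenerating system. Run 30 min at 37 °C. 24-Hydroxycholesterol measured by GC-MS with a deuterated internal standard. Fold activation relative to control; mean ± SD of three experiments.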

Experiment [3] is filed under the species Homo sapiens. Briefly: Activation of recombinant human C-terminal 4His-tagged CYP46A1 delta(2 to 50) R415A mutant expressed in Escherichia coli at 20 uM using cholesterol as substrate measured after 30 mins in presence of cytochrome P450 oxidoreductase by gas chromatography-mass spectrometry. The gist of the method:
as §1

Experiment [4] is filed under the species Homo sapiens. Briefly: Activation of recombinant human C-terminal 4His-tagged CYP46A1 delta(2 to 50) F405A mutant expressed in Escherichia coli at 20 uM using cholesterol as substrate measured after 30 mins in presence of cytochrome P450 oxidoreductase by gas chromatography-mass spectrometry. The gist of the method: as §1
For experiment [5], the species on record is Homo sapiens. Briefly: Activation of recombinant human C-terminal 4His-tagged CYP46A1 delta(2 to 50) K358A mutant expressed in Escherichia coli at 20 uM using cholesterol as substrate measured after 30 mins in presence of cytochrome P450 oxidoreductase by gas chromatography-mass spectrometry. In short, it runs like this: as §1
For experiment [6], the species on record is Homo sapiens. Briefly: Activation of recombinant human C-terminal 4His-tagged CYP46A1 delta(2 to 50) F416A mutant expressed in Escherichia coli at 20 uM using cholesterol as substrate measured after 30 mins in presence of cytochrome P450 oxidoreductase by gas chromatography-mass spectrometry. In short, it runs like this: as §1
Experiment [7] is filed under the species Homo sapiens. Briefly: Activation of recombinant human C-terminal 4His-tagged CYP46A1 delta(2 to 50) Y427A mutant expressed in Escherichia coli at 20 uM using cholesterol as substrate measured after 30 mins in presence of cytochrome P450 oxidoreductase by gas chromatography-mass spectrometry. In short, it runs like this:
as §1

For experiment [8], the species on record is Homo sapiens. Briefly: Activation of recombinant human C-terminal 4His-tagged CYP46A1 delta(2 to 50) K358R mutant expressed in Escherichia coli at 20 uM using cholesterol as substrate measured after 30 mins in presence of cytochrome P450 oxidoreductase by gas chromatography-mass spectrometry. The gist of the method:
as §1

The species entered for experiment [9] is Homo sapiens. Briefly: Activation of recombinant human C-terminal 4His-tagged CYP46A1 delta(2 to 50) K358L mutant expressed in Escherichia coli at 20 uM using cholesterol as substrate measured after 30 mins in presence of cytochrome P450 oxidoreductase by gas chromatography-mass spectrometry. The gist of the method:
as §1

For experiment [10], the species on record is Homo sapiens. Briefly: Activation of recombinant human C-terminal 4His-tagged CYP46A1 delta(2 to 50) Y427F mutant expressed in Escherichia coli at 20 uM using cholesterol as substrate measured after 30 mins in presence of cytochrome P450 oxidoreductase by gas chromatography-mass spectrometry. In short, it runs like this:
as §1

Experiment [11] has as its system Cholesterol 24-hydroxylase (Homo sapiens), Q9Y6A2 [UNDEFINED MUTATION]. Briefly: Binding affinity to recombinant human C-terminal 4His-tagged CYP46A1 delta(2 to 50) mutant expressed in Escherichia coli at 15 to 30 uM in absence of substrate by UV-spectrophotometric method. The gist of the method:
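Stopped-flow rapid-scanning spectrophotometry at 23 °C. Substrate-free CYP46A1 (4 μM, in 50 mM KPi pH 7.2 with 100 mM NaCl) was mixed with an equal volume of compound in the same buffer. Spectra were collected over 330–570 nm, and binding rates (kobserved) were fitted.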

Experiment [12] shares this test system. Briefly: Binding affinity to recombinant human C-terminal 4His-tagged CYP46A1 delta(2 to 50) mutant expressed in Escherichia coli at 2 uM in presence of substrate by UV-spectrophotometric method. The gist of the method: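 Stopped-flow rapid-scanning spectrophotometry at 23 °C in 50 mM KPi pH 7.2 with 100 mM NaCl. A premixed 4 μM CYP46A1·4 μM cholesterol complex was mixed with compound, and spectral changes were followed over 330–570 nm.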

Experiment [13] addresses Cholesterol 24-hydroxylase (Homo sapiens, UniProt Q9Y6A2). Briefly: Binding affinity to recombinant human C-terminal 4His-tagged CYP46A1 delta(2 to 50) mutant expressed in Escherichia coli in absence of substrate at 24 degC by stopped-flow spectrophotometric method.
The test system of experiment [14] is Cholesterol 24-hydroxylase (Homo sapiens), Q9Y6A2 [UNDEFINED MUTATION]. Briefly: Binding affinity to substrate bound recombinant human C-terminal 4His-tagged CYP46A1 delta(2 to 50) mutant expressed in Escherichia coli assessed as Koff rate of cholesterol by stopped-flow spectrophotometric method. In short, it runs like this:
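Release rate was measured by stopped-flow chase at 23 °C. A prebound complex (4 μM CYP46A1 plus 4 μM cholesterol, 50 mM KPi pH 7.2, 100 mM NaCl) was mixed with excess clotrimazole (40 μM). The rise in Δ(A437−A416) was followed, and 8–12 traces were averaged and fitted. Values are mean ± SD of three independent experiments.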

Experiment [15] has the same test system. Briefly: Binding affinity to substrate free recombinant human C-terminal 4His-tagged CYP46A1 delta(2 to 50) mutant expressed in Escherichia coli assessed as Kon rate of cholesterol by stopped-flow spectrophotometric method.

Sequence of Cholesterol 24-hydroxylase (Homo sapiens), Q9Y6A2 [UNDEFINED MUTATION] (Q9Y6A2 whole entry, looked up, stated change not applied): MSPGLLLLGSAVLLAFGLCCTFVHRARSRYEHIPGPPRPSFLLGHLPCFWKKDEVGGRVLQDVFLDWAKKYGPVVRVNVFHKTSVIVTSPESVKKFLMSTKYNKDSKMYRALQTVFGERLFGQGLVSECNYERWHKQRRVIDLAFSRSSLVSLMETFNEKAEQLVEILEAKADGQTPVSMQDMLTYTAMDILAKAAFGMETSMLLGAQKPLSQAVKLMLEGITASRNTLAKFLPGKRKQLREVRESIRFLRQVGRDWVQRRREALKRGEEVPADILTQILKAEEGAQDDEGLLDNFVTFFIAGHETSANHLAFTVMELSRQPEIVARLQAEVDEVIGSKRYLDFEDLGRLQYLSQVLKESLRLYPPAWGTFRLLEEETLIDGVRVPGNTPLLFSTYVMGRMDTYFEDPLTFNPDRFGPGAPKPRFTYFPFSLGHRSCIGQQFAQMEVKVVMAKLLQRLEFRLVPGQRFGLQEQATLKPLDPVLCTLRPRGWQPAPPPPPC
Sequence of Cholesterol 24-hydroxylase (Q9Y6A2 whole entry, looked up, stated change not applied): as above

As for `O=C1Nc2c(O)cc(Cl)cc2C(C#CC2(O)CC2)(C(F)(F)F)O1` (racemic), the fold change (FC) in experiment [1] was 6.1; in experiment [2], 4.8. Besides, the result (in the experiment listed under Homo sapiens [3]; in the experiment listed under Homo sapiens [4]; in [11]; in experiment [12]) was inactive. For the same compound, the result in the experiment listed under Homo sapiens [5], in the experiment filed under Homo sapiens [6], in the experiment listed under Homo sapiens [7], in the experiment listed under Homo sapiens [8], in the experiment filed under Homo sapiens [9] and in the experiment listed under Homo sapiens [10] was Active. For the same compound, the Kd in experiment [13] is 5 µM. Also, the K came to 3.6 s⁻¹ in experiment [14] and 0.7 ×10⁶ /M/s in [15].

As a reminder, the Kd is the constant that tells how readily two partners part at equilibrium.
